Measurements pooled from the literature.
Protocols differ between the studies behind these lines.
Target: Death-associated protein kinase 3 (DAPK3, Homo sapiens, UniProt O43293)

`COc1ncccc1-c1cnn2ccc(N3CCN(C(=O)OC(C)C)CC3)nc12` gave a remaining binding of 98% (binding; competition with immobilised ligand; 1 µM).
For `Cc1nn(C)cc1-c1nc2c(N3CCN(Cc4ccc(Cl)cc4)CC3)c(Cl)cnc2[nH]1`, the remaining binding was 84% (binding; competition with immobilised ligand; 1 µM).
The remaining binding of `Cn1cncc1[C@](O)(COc1ccc(C#N)cc1-c1ccc(OC(F)(F)F)cc1)c1ccc(C#N)cc1` is reported as 88% (cell-free assay; competition with immobilised ligand; 1 µM).
`Cn1cc(-c2cc(F)cc(N3CCn4c(cc5c4CCCC5)C3=O)c2CO)cc(Nc2ccc(N3CCN(C4COC4)CC3)cn2)c1=O` gave an inhibition of 3% (enzyme activity; inhibitor; 0.1 µM).
With `O=c1[nH]c2ccccc2n1C1CCN(Cc2ccc(-c3[nH]c4cc5ncnc5cc4nc3-c3ccccc3)cc2)CC1` the remaining signal was 106% (cell-free assay; 0.5 µM).
`Cn1cc(-c2cccc(N3CCc4c(sc5c4CC(C)(C)C5)C3=O)c2CO)cc(Nc2ccncn2)c1=O` has an inhibition of -6% (enzyme activity; inhibitor; 1 µM).
`CC(C)(C)c1cc(C=C(C#N)C#N)cc(Br)c1O` has a remaining activity of 96.4% (enzyme activity; inhibitor; 0.5 µM).
For `Nc1ncc(-c2nc(N3CCOCC3)nc(N3CCOCC3)n2)c(C(F)F)n1`, the remaining binding was 80% (binding; competition with immobilised ligand; 10 µM).
